In ChEMBL document CHEMBL4393735, “Molecular modelling, synthesis, and biological evaluations of a 3,5-disubstituted isoxazole fatty acid analogue as a PPARα-selective agonist” (Bioorg Med Chem, 2019):
Activity calls are given as the source filed them.

Columns and labels:
[1] = target: T1, Peroxisome proliferator-activated receptor gamma (Homo sapiens) (UniProt P37231); test: Agonist activity at full length human FLAG-tagged GAL4-DBD fused PPARgamma LBD (205 to 505 residues) expressed in COS1 cells transfected with hRXRalpha and hPLIN1-driven reporter assessed as PLIN1 mRNA level at 50 uM measured after 18 hrs by dual luciferase reporter gene assay; type: cell-based
T1 sequence (whole entry): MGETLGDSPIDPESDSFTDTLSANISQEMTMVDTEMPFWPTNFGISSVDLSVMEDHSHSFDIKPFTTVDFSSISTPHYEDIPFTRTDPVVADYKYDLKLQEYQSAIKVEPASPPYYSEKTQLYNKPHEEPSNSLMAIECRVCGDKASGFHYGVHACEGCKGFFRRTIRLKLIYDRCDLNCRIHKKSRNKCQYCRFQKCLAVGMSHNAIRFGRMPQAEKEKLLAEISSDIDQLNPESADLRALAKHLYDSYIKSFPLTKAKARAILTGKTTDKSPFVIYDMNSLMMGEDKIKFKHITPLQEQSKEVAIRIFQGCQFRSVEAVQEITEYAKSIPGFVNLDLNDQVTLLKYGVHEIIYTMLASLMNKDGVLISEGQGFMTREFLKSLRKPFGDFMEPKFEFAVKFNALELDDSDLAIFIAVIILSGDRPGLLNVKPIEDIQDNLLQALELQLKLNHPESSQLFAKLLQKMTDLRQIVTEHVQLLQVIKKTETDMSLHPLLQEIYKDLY
Outline: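 COS-1 cells were transfected with full-length human PPARα (or PPARγ) plus RXRα expression plasmids, with a wild-type or PPRE-mutated CPT1A-intronic (or PLIN1) luciferase reporter and pRL-CMV. Cells were treated with 50 μM in 0.1% DMSO (final) for 18 h. Dual-luciferase read-out normalized to DMSO control. Three biological replicates in quadruplicate, mean ± SEM.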

[2] = target: T2, Peroxisome proliferator-activated receptor alpha (Mus musculus) (UniProt P23204); test: Agonist activity at PPARalpha in C57BL/6N mouse primary hepatocytes assessed as SCD1 mRNA expression at 50 uM measured after 18 hrs by qRT-PCR analysis; type: cell-based
T2 sequence (whole entry): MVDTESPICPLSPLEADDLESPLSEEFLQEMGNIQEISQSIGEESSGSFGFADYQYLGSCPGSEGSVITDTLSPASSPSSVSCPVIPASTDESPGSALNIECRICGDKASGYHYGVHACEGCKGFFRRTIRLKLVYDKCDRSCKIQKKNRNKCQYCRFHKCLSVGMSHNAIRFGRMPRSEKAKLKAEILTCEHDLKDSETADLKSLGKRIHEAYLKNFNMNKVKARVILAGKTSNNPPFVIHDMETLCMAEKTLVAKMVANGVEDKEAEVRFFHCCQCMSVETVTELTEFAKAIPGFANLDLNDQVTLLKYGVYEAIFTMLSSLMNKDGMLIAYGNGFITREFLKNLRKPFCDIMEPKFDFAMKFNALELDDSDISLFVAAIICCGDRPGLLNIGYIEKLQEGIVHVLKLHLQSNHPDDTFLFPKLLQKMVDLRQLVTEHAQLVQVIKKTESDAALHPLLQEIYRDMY
Outline: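 Treatment for 18 h at 50 μM (or 1 μM for the 1 μM agents), DMSO vehicle. Harvested for qPCR. mRNA normalized to TBP by the comparative threshold method, expressed relative to DMSO control. Two biological replicates run in duplicate, mean ± SEM. Primary hepatocytes came from male C57BL/6N mice aged 7–8 weeks, isolated by portal-vein perfusion and digestion, seeded on collagen I and used on day 2. HuH-7 cells were kept in DMEM with 10% FBS and ITS.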

CCCCCCCc1cc(CCCCCC(=O)O)no1
Activity [1]: inactive
Activity [2]: Active
